From PMC7261373 (Journal of medicinal chemistry, 2019)
One block for each molecule: values may come before it.

Experiments:
MCF7:5C cells = assay: DNA content assay, 2D growth inhibition of MCF7:5C cells; assay type: cell-based; conditions: for growth inhibition, result in words: 2D culture
Method in brief: (§1)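 Cells were seeded at 5000/well in 96-well plates and treated with 0.01% (v/v) DMSO vehicle or serially diluted test compound. MCF7:WS8 cells were estrogen-stripped for 2 days beforehand (phenol red-free RPMI-1640, stripped FBS) and read on day 5. MCF7:5C cells, kept in phenol red-free RPMI-1640 with charcoal:dextran-stripped FBS, were read on day 7. Lysis was at −80 °C overnight, then Hoechst 33258 fluorescence was measured in TNE buffer. Data were normalized to vehicle and no cells, from ≥3 biological and analytical replicates.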

ERα [1] = molecular target: T1, ERα (Homo sapiens, UniProt P03372); assay: ER in-cell western; assay type: cell-based; conditions: MCF7:WS8, 24 h treatment
T1 sequence (P03372 1-595): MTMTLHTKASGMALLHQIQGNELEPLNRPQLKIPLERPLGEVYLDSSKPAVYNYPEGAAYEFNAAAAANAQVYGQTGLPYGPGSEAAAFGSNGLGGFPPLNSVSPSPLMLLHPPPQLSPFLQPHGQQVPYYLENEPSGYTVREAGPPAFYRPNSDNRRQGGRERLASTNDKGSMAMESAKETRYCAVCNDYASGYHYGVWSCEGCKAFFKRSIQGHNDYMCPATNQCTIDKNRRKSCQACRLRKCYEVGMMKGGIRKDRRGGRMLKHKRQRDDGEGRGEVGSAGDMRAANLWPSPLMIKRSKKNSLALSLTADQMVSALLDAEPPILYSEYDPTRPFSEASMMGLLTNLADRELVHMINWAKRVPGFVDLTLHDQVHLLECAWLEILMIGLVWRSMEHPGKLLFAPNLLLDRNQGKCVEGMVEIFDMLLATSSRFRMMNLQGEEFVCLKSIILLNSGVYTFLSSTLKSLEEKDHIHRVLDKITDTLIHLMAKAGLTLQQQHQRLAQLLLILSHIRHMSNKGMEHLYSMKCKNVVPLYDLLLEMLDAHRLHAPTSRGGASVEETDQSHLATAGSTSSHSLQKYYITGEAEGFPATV
Method in brief: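 MCF7:WS8 cells were stripped for 2 days (phenol red-free medium, stripped FBS), plated at 2.5 × 10^4 cells/well, grown 48 h, then treated 24 h. They were fixed and stained with anti-ERα (H10) by the in-cell western protocol. The IRDye 800CW signal was normalized to CellTag 700 stain.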

[2] = Preliminary PK screen, plasma and brain concentrations by LC-MS/MS; assay type: in vivo, C57BL/6 mice; conditions: for concentration in the brain: 0.5 and 2 h, 100 mg/kg oral
MCF7:TAM1 spheroids = assay: Spheroid growth assay; assay type: cell-based; conditions: 10 nM, 14 days, ATP content
Method in brief: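 MCF7:TAM1 cells, maintained in phenol red-free stripped RPMI-1640 containing 1 μM of the selecting antiestrogen, were plated at 1000–1500 cells/well in ultra-low-attachment round-bottom plates. Spheroids grew untreated for 1–3 days. Half the medium was then replaced with 2× treatment medium, and 1× treatment was repeated every 2–3 days over 14 days; vehicle was 0.01% DMSO. Viability was read by CellTiter-Glo 3D luminescence, normalized to vehicle (1.0) and background (0.0). Three biological and analytical replicates were run, analysed by one-way ANOVA versus vehicle.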

ERE-luciferase = assay type: cell-based; conditions: MCF7:WS8, in competition with 1 nM E2
Method in brief: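 MCF7:WS8 cells were grown 3 days in phenol red-free RPMI-1640 with stripped FBS, plated at 1 × 10^5 cells/well, and held 24 h. They were then co-transfected for 6 h (Lipofectamine 2000, Opti-MEM) with pERE-luciferase (three Xenopus vitellogenin A2 EREs driving firefly luciferase) and pRL-TK Renilla. Cells were treated with test compound plus 1 nM E2 for 18 h before dual-luciferase readout.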

MCF7:WS8 cells = assay: DNA content assay, 2D growth inhibition of MCF7:WS8 cells; assay type: cell-based; conditions: for growth inhibition, result in words: MCF7:WS8, 2D culture
Method in brief: as §1

Full PK analysis of 37d = assay type: in vivo, CD-1 mice; conditions: CD-1, mouse, plasma, po, 50 mg/kg
Method in brief: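 Test compound was given orally at 50 mg/kg as a solution in water and 10% SBE-β-CD/PEG-400 (9:1 v/v). Plasma was sampled at 10 time points. Samples were diluted in 50% acetonitrile, with working standards serially diluted in 50% acetonitrile in water, and quantified by LC-MS/MS.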

ERα [3] = molecular target: T1, ERα; assay: ER western assay with proteasomal inhibitor MG-132 in MCF7:WS8 cells; assay type: cell-based; conditions: MCF7:WS8, 10 nM, MG-132 1 μM, western blot
[4] = system: T47D:WT, T47D:TYS (Y537S) and T47D:TDG (D538G) cells; assay: Spheroid growth assay; assay type: cell-based; conditions: 10 nM, 11 days treatment

Structure (SMILES): Cc1cc(F)cc(C)c1C(=O)c1sc2cc(O)ccc2c1Oc1ccc(OCCN2CC(CF)C2)cc1 [30f, (4-Fluoro-2,6-dimethylphenyl)(3-(4-(2-(3-(fluoromethyl)azetidin-1-yl)ethoxy)phenoxy)-6-hydroxybenzo[b]thiophen-2-yl)-methanone]
concentration in the brain [2]: 600 to 750 nM
inhibition of spheroid growth, in words (MCF7:TAM1 spheroids): greater efficacy

Structure (SMILES): O=C(c1ccc(O)cc1)c1sc2cc(O)ccc2c1Oc1ccc(OCCN2CC(CF)C2)cc1 [30g, (3-(4-(2-(3-(Fluoromethyl)azetidin-1-yl)ethoxy)phenoxy)-6-hydroxybenzo[b]thiophen-2-yl)(4-hydroxyphenyl)methanone]
growth inhibition, result in words (MCF7:5C cells): lost efficacy

Structure (SMILES): Cc1ccccc1C(=O)c1sc2cc(O)ccc2c1Oc1ccc(OCCN2CC[C@@H](CF)C2)cc1 [30l, (R)-(3-(4-(2-(3-(Fluoromethyl)pyrrolidin-1-yl)ethoxy)phenoxy)-6-hydroxybenzo[b]thiophen-2-yl)(o-tolyl)methanone]
growth inhibition, result in words (MCF7:5C cells): superior potency and efficacy to 2
growth inhibition, result in words (MCF7:WS8 cells): superior potency and efficacy to 2

Structure (SMILES): Cc1cc(F)cc(C)c1C(=O)c1sc2cc(O)ccc2c1Oc1ccc(OCCN2CC[C@@H](CF)C2)cc1 [30m, (R)-(4-Fluoro-2,6-dimethylphenyl)(3-(4-(2-(3-(fluoromethyl)-pyrrolidin-1-yl)ethoxy)phenoxy)-6-hydroxybenzo[b]thiophen-2-yl)-methanone]
antagonism of ERE-luciferase induction by E2, potency in words (ERE-luciferase): lower potency

Structure (SMILES): Cc1cc(F)cc(C)c1C(=O)c1sc2cc(O)ccc2c1Oc1ccc(OC2CN(CCCF)C2)cc1 [37d, (4-Fluoro-2,6-dimethylphenyl)(3-(4-((1-(3-fluoropropyl)azetidin-3-yl)oxy)phenoxy)-6-hydroxybenzo[b]thiophen-2-yl)methanone]
half-life (Full PK analysis of 37d): 4.5 h
proteasome dependence of ERα degradation, in words (ERα [3]): coadministration of a proteasome inhibitor blocked the actions
concentration in the brain [2]: exceeded 1 μM
inhibition of spheroid growth, in words (MCF7:TAM1 spheroids): greater efficacy
efficacy in T47D spheroids, in words [4]: equally as effective as the SERDs, fulvestrant (2) and GDC-0927 (3b), and as the SERM 1b

Structure (SMILES): O=C(c1ccc(OCCN2CCCCC2)cc1)c1c(-c2ccc(O)cc2)sc2cc(O)ccc12 [compound 6, raloxifene, reference compound]
growth inhibition, result in words (MCF7:5C cells): cross-resistant

Now from value to molecule, other results behind:

ERα degradation by ICW, result in words (ERα [1]): reduced efficacy
Structure (SMILES): Cc1ccccc1C(=O)c1sc2cc(O)ccc2c1Oc1ccc(OCCN2CCC2)cc1 [30a, (3-(4-(2-(Azetidin-1-yl)ethoxy)phenoxy)-6-hydroxybenzo[b]-thiophen-2-yl)(o-tolyl)methanone]
growth inhibition, result in words (MCF7:5C cells): significantly reduced efficacy

ERα degradation by ICW, result in words (ERα [1]): reduced efficacy
Structure (SMILES): Cc1cc(O)ccc1C(=O)c1sc2cc(O)ccc2c1Oc1ccc(OCCN2CC(CF)C2)cc1 [30h, (3-(4-(2-(3-(Fluoromethyl)azetidin-1-yl)ethoxy)phenoxy)-6-hydroxybenzo[b]thiophen-2-yl)(4-hydroxy-2-methylphenyl)-methanone]
antagonism of ERE-luciferase induction by E2, potency in words (ERE-luciferase): lower potency

ERα degradation by ICW, result in words (ERα [1]): reduced efficacy
Structure (SMILES): Cc1cc(F)cc(C)c1C(=O)c1sc2cc(O)ccc2c1Oc1ccc(OCCN2CC[C@H](CF)C2)cc1 [30n, (S)-(4-Fluoro-2,6-dimethylphenyl)(3-(4-(2-(3-(fluoromethyl)-pyrrolidin-1-yl)ethoxy)phenoxy)-6-hydroxybenzo[b]thiophen-2-yl)-methanone]

ERα degradation by ICW, result in words (ERα [1]): did not induce ER degradation
Structure (SMILES): Cc1ccccc1C(=O)c1sc2cc(O)ccc2c1Oc1ccc(OCCN2CCCCC2)cc1 [30o, (6-Hydroxy-3-(4-(2-(piperidin-1-yl)ethoxy)phenoxy)benzo[b]-thiophen-2-yl)(o-tolyl) Methanone]
growth inhibition, result in words (MCF7:5C cells): did not inhibit growth

ERα degradation by ICW, result in words (ERα [1]): low efficacy
Structure (SMILES): Cc1cc(F)cc(C)c1C(=O)c1sc2cc(O)ccc2c1Oc1ccc(OC2CN(C3CC3)C2)cc1 [37f, (3-(4-((1-Cyclopropylazetidin-3-yl)oxy)phenoxy)-6-hydroxybenzo[b]thiophen-2-yl)(4-fluoro-2,6-dimethylphenyl)-methanone]
antagonism of ERE-luciferase induction by E2, potency in words (ERE-luciferase): lower potency
growth inhibition, result in words (MCF7:5C cells): loss of efficacy
growth inhibition, result in words (MCF7:WS8 cells): potent and effective

IC50 (MCF7:5C cells; 144 h, read-out: pIC50, inhibition of cell growth (converted)): 0.631 to 1.58 nM
concentration in the brain, in words ([2]; 30 min, s.c.): below the limit of quantification
IC50 (MCF7:WS8 cells; MCF7:WS8, 96 h, read-out: pIC50, inhibition of cell growth (converted)): 0.631 to 1.58 nM
Structure (SMILES): C[C@]12CC[C@@H]3c4ccc(O)cc4C[C@@H](CCCCCCCCC[S+]([O-])CCCC(F)(F)C(F)(F)F)[C@H]3[C@@H]1CC[C@@H]2O (stereo partly drawn) [compound 2, fulvestrant, reference compound]
inhibition of spheroid growth, in words (MCF7:TAM1 spheroids): greater efficacy
